Measured values gathered from unrelated publications.
Lines come from different studies, so protocols differ.
Target: Serine/threonine-protein kinase 24 (STK24, Homo sapiens, UniProt Q9Y6E0)

COc1ncccc1-c1cnn2ccc(N3CCN(C(=O)OC(C)C)CC3)nc12 — remaining binding (binding; competition with immobilised ligand; 1 µM): 84%
Cc1nn(C)cc1-c1nc2c(N3CCN(Cc4ccc(Cl)cc4)CC3)c(Cl)cnc2[nH]1 — remaining binding (binding; competition with immobilised ligand; 1 µM): 85%
O=c1[nH]c2ccccc2n1C1CCN(Cc2ccc(-c3[nH]c4cc5ncnc5cc4nc3-c3ccccc3)cc2)CC1 — remaining signal (cell-free assay; 0.5 µM): 90.7%
COCc1c(-c2cc3cc(C)cc(OC)c3s2)c2c(N)ncnn2c1CN1CCNC(=O)C1 — inhibition (cell-free assay; competition with immobilised ligand; 1 µM): 90.6%
Cn1cc(-c2cccc(N3CCc4c(sc5c4CC(C)(C)C5)C3=O)c2CO)cc(Nc2ccncn2)c1=O — inhibition (enzyme activity; inhibitor; 1 µM): 3%
Cn1cncc1[C@@](O)(COc1ccc(C#N)cc1-c1ccc(OC(F)(F)F)cc1)c1ccc(C#N)cc1 — remaining binding (cell-free assay; competition with immobilised ligand; 1 µM): 100%
CC(C)(C)c1cc(C=C(C#N)C#N)cc(Br)c1O — remaining activity (enzyme activity; inhibitor; 0.5 µM): 96.3%
N#CC1(c2ccccn2)CCN(Cc2cc(C(=O)O)c(=O)n3ccccc23)CC1 — remaining binding (cell-free assay; competition with immobilised ligand; 1 µM): 100%
Nc1ncc(-c2nc(N3CCOCC3)nc(N3CCOCC3)n2)c(C(F)F)n1 — remaining binding (binding; competition with immobilised ligand; 10 µM): 91%
Cn1cc(-c2cc(F)cc(N3CCn4c(cc5c4CCCC5)C3=O)c2CO)cc(Nc2ccc(N3CCN(C4COC4)CC3)cn2)c1=O — inhibition (enzyme activity; inhibitor; 0.1 µM): 18%
